Measurements reported in ChEMBL document CHEMBL1687707, “Changes in the plasmodial surface anion channel reduce leupeptin uptake and can confer drug resistance in Plasmodium falciparum-infected erythrocytes” (Antimicrob Agents Chemother, 2008).
Calls of active or inactive are those of the source. The calls are words filed in the database; no cut-off is given here.

Assays:
Plasmodium falciparum [1] = assay: Antimicrobial activity against leupeptin resistant-Plasmodium falciparum HB3-leuR1 mutant infected in erythrocytes assessed as growth inhibition after 72 hrs by SYBR Green I-based fluorescence assay; type: functional, organism-based; conditions: HB3-leuR1, 72 h
Method in brief: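 Sorbitol-synchronized cultures seeded at 0.2–0.5% parasitemia, 5% hematocrit in RPMI 1640/25 mM HEPES/2% serum/hypoxanthine. Incubated 72 h at 37°C in 5% O₂-5% CO₂. Freeze-thaw, then SYBR green I, 30 min dark, fluorescence 485/528 nm. Triplicate means with background subtracted (20 μM chloroquine-killed cultures). IC50 by nonlinear fit, three or more experiments.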

Plasmodium falciparum [2] = assay: Antimicrobial activity against wild type Plasmodium falciparum HB3 infected in erythrocytes assessed as growth inhibition after 72 hrs by SYBR Green I-based fluorescence assay; type: functional, organism-based; conditions: HB3, 72 h
Plasmodium falciparum [3] = assay: Antimicrobial activity against wild type Plasmodium falciparum HB3 infected in erythrocytes assessed as growth inhibition after 5 days by SYBR Green I-based fluorescence assay; conditions: HB3, 5 days
Plasmodium falciparum [4] = assay: Antimicrobial activity against leupeptin resistant-Plasmodium falciparum HB3-leuR1 mutant infected in erythrocytes assessed as growth inhibition after 5 days by SYBR Green I-based fluorescence assay; conditions: HB3-leuR1, 5 days
[5] = Inhibition of PSAC-mediated sorbitol uptake in erythrocytes infected with leupeptin resistant-Plasmodium falciparum HB3-leuR1 at 50 uM; type: cell-based
[6] = Activity of PSAS assessed as channel-mediated drug uptake measured by inhibition of papain-mediated substrate hydrolysis by Plasmodium falciparum HB3 infected erythrocyte cytosol harvested from cells incubated at 40 uM for 15 mins by Z-Phe-Arg-AMC substrate hydrolysis assay
Method in brief: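 They were counted, then lysed at 20% hematocrit with 0.05% saponin. Cytosol from 10⁸ cells went into pH 5.5 acetate with 10 mM DTT and 150 ng/ml papain, then 50 μM Z-Phe-Arg-AMC. Rates came from 353/442 nm readings over 10 min; four experiments.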

[7] = Activity of PSAS assessed as channel-mediated drug uptake measured by inhibition of papain-mediated substrate hydrolysis by Plasmodium falciparum HB3 infected erythrocyte cytosol harvested from cells incubated at 40 uM for 15 mins in presence og PSAC antagonist NPF1 by Z-Phe-Arg-AMC substrate hydrolysis assay; type: functional
Method in brief: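 Erythrocyte cytosol was released with 0.05% saponin, and 10⁸-cell equivalents were incubated with 150 ng/ml papain and 10 mM DTT at pH 5.5. Z-Phe-Arg-AMC (50 μM) hydrolysis was read every 2 min for 10 min, given as percent inhibition; four experiments.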

[8] = Activity of PSAS assessed as channel-mediated drug uptake measured by inhibition of papain-mediated substrate hydrolysis by leupeptin resistant-Plasmodium falciparum HB3-leuR1 infected erythrocyte cytosol harvested from cells incubated at 40 uM for 15 mins by Z-Phe-Arg-AMC substrate hydrolysis assay
Plasmodium falciparum [9] = assay: Antimicrobial activity against leupeptin resistant-Plasmodium falciparum HB3-leuR1 mutant infected in erythrocytes assessed as growth inhibition after 72 hrs in presence of PSAC antagonist NPF1 by SYBR Green I-based fluorescence assay; type: functional, organism-based
Method in brief: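 SYBR green I growth assay for 72 h at 37°C using serial dilutions of several fixed molar ratios of leupeptin and NPF-1. IC50 of each agent interpolated for each ratio and plotted as an isobologram. Background subtracted using chloroquine-killed cultures.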

Falcipain 2 [10] = target: Falcipain 2 (Plasmodium falciparum, UniProt Q9N6S8); assay: Inhibition of Cysteine protease falcipain-2 in Plasmodium falciparum HB3-leuR1 mutant infected erythrocytes by Z-Phe-Arg-AMC substrate hydrolysis assay
Method in brief: (§1)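 Soluble extracts from trophozoite-infected erythrocytes enriched to 95–99% parasitemia (Percoll-sorbitol). Adjusted to 40 μg/ml protein in 0.1 M sodium acetate pH 5.5 with 10 mM DTT, with or without leupeptin. Prewarmed to 37°C; 50 μM Z-Phe-Arg-AMC added; fluorescence 353/442 nm read every 2 min. Rates by regression over 10–90 min, triplicate. K0.5 fit with Hill coefficient 1.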

Falcipain 2 [11] = target: T1, Falcipain 2 (Plasmodium falciparum, UniProt Q9N6S8); assay: Inhibition of Cysteine protease falcipain-2 in Plasmodium falciparum HB3 infected erythrocytes by Z-Phe-Arg-AMC substrate hydrolysis assay
T1 sequence (Q9N6S8 whole entry): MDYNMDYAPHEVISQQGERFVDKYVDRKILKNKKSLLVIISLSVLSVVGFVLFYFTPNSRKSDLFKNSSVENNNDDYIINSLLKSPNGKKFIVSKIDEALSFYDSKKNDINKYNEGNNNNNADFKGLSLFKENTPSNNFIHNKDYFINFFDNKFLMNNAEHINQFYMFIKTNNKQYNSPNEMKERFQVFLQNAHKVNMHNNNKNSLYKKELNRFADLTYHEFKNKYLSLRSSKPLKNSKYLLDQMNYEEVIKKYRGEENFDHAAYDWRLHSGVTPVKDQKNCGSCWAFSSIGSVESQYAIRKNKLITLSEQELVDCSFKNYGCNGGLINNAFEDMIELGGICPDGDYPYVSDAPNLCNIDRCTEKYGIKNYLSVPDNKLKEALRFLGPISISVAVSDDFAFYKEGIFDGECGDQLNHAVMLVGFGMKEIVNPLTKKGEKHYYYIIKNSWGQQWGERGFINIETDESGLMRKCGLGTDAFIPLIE
Method in brief: (§2)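 Soluble extracts came from trophozoite-infected cells enriched to 95–99% parasitemia. They were set at 40 μg/ml protein in 0.1 M sodium acetate pH 5.5 with 10 mM DTT and leupeptin, prewarmed to 37°C, then given 50 μM Z-Phe-Arg-AMC. Fluorescence (353/442 nm) was read every 2 min, with rates regressed over 10–90 min and triplicate means. K0.5 came from a 1:1 fit; n=4.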

Plasmodium falciparum [12] = assay: Induction of parasite morphology changes in wild type Plasmodium falciparum HB3 infected in erythrocytes assessed as occurrence of enlarged digestive vacuoles by transmission electron microscopy; type: functional, organism-based
Method in brief: (§3)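 For electron microscopy, infected erythrocytes were cultured with 100 μM leupeptin for 6 h. They were fixed overnight at 4°C in 2.5% glutaraldehyde/4% paraformaldehyde in 0.1 M cacodylate pH 7.4, postfixed in osmium tetroxide/ferricyanide and stained with uranyl acetate. Samples were Spurr-embedded, and thin sections were lead/uranyl stained and imaged at 80 kV.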

Plasmodium falciparum [13] = assay: Induction of parasite morphology changes in leupeptin resistant-Plasmodium falciparum HB3-leuR1 mutant infected in erythrocytes assessed as occurrence of enlarged digestive vacuoles by transmission electron microscopy; type: functional, organism-based
[14] = target: T2, Cysteine protease falcipain-3 (Plasmodium falciparum, UniProt Q9NAW4); assay: Inhibition of Cysteine protease falcipain-3 in Plasmodium falciparum HB3 infected erythrocytes by Z-Phe-Arg-AMC substrate hydrolysis assay; method in brief: as §2
T2 sequence (Q9NAW4 whole entry): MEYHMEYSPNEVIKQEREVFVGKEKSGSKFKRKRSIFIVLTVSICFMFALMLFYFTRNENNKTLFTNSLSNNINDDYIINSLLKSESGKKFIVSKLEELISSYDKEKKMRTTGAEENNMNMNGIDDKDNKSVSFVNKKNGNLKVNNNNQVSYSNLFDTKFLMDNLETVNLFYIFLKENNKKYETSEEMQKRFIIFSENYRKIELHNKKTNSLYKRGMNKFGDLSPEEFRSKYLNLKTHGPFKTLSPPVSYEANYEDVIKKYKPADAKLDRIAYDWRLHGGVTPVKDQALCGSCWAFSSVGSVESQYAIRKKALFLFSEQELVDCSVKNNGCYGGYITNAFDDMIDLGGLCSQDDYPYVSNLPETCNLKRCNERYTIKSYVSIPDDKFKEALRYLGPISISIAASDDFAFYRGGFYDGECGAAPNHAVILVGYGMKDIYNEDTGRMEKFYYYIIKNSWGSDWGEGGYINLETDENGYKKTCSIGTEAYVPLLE

[15] = target: Cysteine protease falcipain-3 (Plasmodium falciparum, UniProt Q9NAW4); assay: Inhibition of Cysteine protease falcipain-3 in Plasmodium falciparum HB3-leuR1 mutant infected erythrocytes by Z-Phe-Arg-AMC substrate hydrolysis assay; method in brief: as §1
[16] = Inhibition of PSAC-mediated sorbitol uptake in erythrocytes infected with Plasmodium falciparum HB3 at 50 uM; type: cell-based
Method in brief: (§4)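 Percoll-sorbitol-enriched trophozoite-infected cells were washed in PBS, then suspended at 0.5% hematocrit in 280 mM sorbitol, 20 mM sodium HEPES and 0.1 mg/ml BSA, pH 7.4, with PSAC antagonists. Osmotic lysis kinetics gave half-times, and K0.5 was fitted by nonlinear least squares.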

Plasmodium falciparum [17] = assay: Reduction in formation of hemozoin crystals in wild type Plasmodium falciparum HB3 infected in erythrocytes at 100 uM for 6 hrs by transmission electron microscopy; type: functional, organism-based; method in brief: as §3
Plasmodium falciparum [18] = assay: Reduction in formation of hemozoin crystals in leupeptin resistant-Plasmodium falciparum HB3-leuR1 mutant infected in erythrocytes at 100 uM for 6 hrs by transmission electron microscopy; type: functional, organism-based
Method in brief: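 Infected erythrocytes cultured with 100 μM leupeptin for 6 h. Fixed overnight at 4°C in 2.5% glutaraldehyde-4% paraformaldehyde in cacodylate pH 7.4. Postfixed in osmium tetroxide-ferricyanide, stained with uranyl acetate, embedded in Spurr's resin. Thin sections stained with uranyl acetate/lead citrate and imaged at 80 kV.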

[19] = target: T3, Falcipain 2 (Plasmodium falciparum) (UniProt Q9N6S8); assay: Inhibition of Cysteine protease falcipain-2 in Plasmodium falciparum HB3 infected erythrocytes assessed as slowing of substrate hydrolysis by Z-Phe-Arg-AMC substrate hydrolysis assay; method in brief: as §1
T3 sequence (whole entry): T1 sequence (Q9N6S8 whole entry)

[20] = target: T3, Falcipain 2 (Plasmodium falciparum); assay: Inhibition of Cysteine protease falcipain-2 in Plasmodium falciparum HB3-leuR1 mutant infected erythrocytes assessed as slowing of substrate hydrolysis by Z-Phe-Arg-AMC substrate hydrolysis assay; method in brief: as §1
[21] = target: T4, Cysteine protease falcipain-3 (Plasmodium falciparum) (UniProt Q9NAW4); assay: Inhibition of Cysteine protease falcipain-3 in Plasmodium falciparum HB3 infected erythrocytes assessed as slowing of substrate hydrolysis by Z-Phe-Arg-AMC substrate hydrolysis assay; method in brief: as §1
T4 sequence (whole entry): T2 sequence (Q9NAW4 whole entry)

[22] = target: T4, Cysteine protease falcipain-3 (Plasmodium falciparum); assay: Inhibition of Cysteine protease falcipain-3 in Plasmodium falciparum HB3-leuR1 mutant infected erythrocytes assessed as slowing of substrate hydrolysis by Z-Phe-Arg-AMC substrate hydrolysis assay; method in brief: as §1
Plasmodium falciparum [23] = assay: Reduction in hemozoin production in wild type Plasmodium falciparum HB3 infected in erythrocytes at 50 uM for 18 hrs by absorbance scan at 400 nm
Plasmodium falciparum [24] = assay: Reduction in hemozoin production in leupeptin resistant-Plasmodium falciparum HB3-leuR1 mutant infected in erythrocytes at 50 uM for 18 hrs by absorbance scan at 400 nm
[25] = Inhibition of PSAC-mediated sorbitol uptake in erythrocytes infected with Plasmodium falciparum HB3 at 100 to 5000 uM by osmotic lysis half-time determination assay; type: cell-based; method in brief: as §4
[26] = Inhibition of PSAC-mediated sorbitol uptake in erythrocytes infected with leupeptin resistant-Plasmodium falciparum HB3-leuR1 by osmotic lysis half-time determination assay; type: cell-based
[27] = Inhibition of single PSAC in erythrocytes infected with Plasmodium falciparum HB3 at 100 to 5000 uM by cell attached patch clamp method; type: cell-based
Method in brief: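 Cell-attached patch-clamp recordings were made on trophozoite-stage infected erythrocytes. Bath and pipette solutions were symmetric: 1,000 mM choline chloride, 115 mM NaCl, 10 mM MgCl₂, 5 mM CaCl₂ and 20 mM sodium HEPES, pH 7.4.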

[28] = Inhibition of single PSAC in erythrocytes infected with leupeptin resistant-Plasmodium falciparum HB3-leuR1 cell attached patch clamp method; type: cell-based

C[C@@H]1CC[C@H]2[C@@H](C)C(=O)O[C@@H]3O[C@@]4(C)CC[C@@H]1[C@]32OO4 [ARTEMISININ]
IC50 (Plasmodium falciparum [1]): 0.00771 µM
IC50 (Plasmodium falciparum [2]): 0.00836 µM

CN(CC[C@H](N)CC(=O)N[C@H]1C=C[C@H](n2ccc(N)nc2=O)O[C@@H]1C(=O)O)C(=N)N [BLASTICIDIN_S]
IC50 (Plasmodium falciparum [3]): 0.43 µM
IC50 (Plasmodium falciparum [4]): 1.15 µM

CC(C)C[C@H](NC(=O)[C@H]1O[C@@H]1C(=O)O)C(=O)NCCCCN=C(N)N [E-64]
IC50 (Plasmodium falciparum [3]): 3.69 µM
IC50 (Plasmodium falciparum [4]): 5.88 µM

CC(=O)N[C@@H](CC(C)C)C(=O)N[C@@H](CC(C)C)C(=O)N[C@H](C=O)CCCNC(=N)N [LEUPEPTIN]
inhibition [5]: inactive
Activity [6]: Active
Activity [7]: inactive
Activity [8]: inactive
growth inhibition (GI) (Plasmodium falciparum [9]): inactive
IC50 (Falcipain 2 [10]): 0.098 µM
IC50 (Falcipain 2 [11]): 0.087 µM
Activity (Plasmodium falciparum [12]): Active
Activity (Plasmodium falciparum [13]): inactive
IC50 [14]: 0.087 µM
IC50 [15]: 0.098 µM
inhibition [16]: inactive
Activity (Plasmodium falciparum [17]): Active
Activity (Plasmodium falciparum [18]): inactive
inhibition [19]: Active
inhibition [20]: Active
inhibition [21]: Active
inhibition [22]: Active
Activity (Plasmodium falciparum [23]): Active
Activity (Plasmodium falciparum [24]): inactive
IC50 (Plasmodium falciparum [3]): 18 µM
IC50 (Plasmodium falciparum [4]): 74 µM

CC(C)CC(=O)N[C@H](C(=O)N[C@H](C(=O)N[C@@H](CC(C)C)[C@@H](O)CC(=O)N[C@@H](C)C(=O)N[C@@H](CC(C)C)[C@@H](O)CC(=O)O)C(C)C)C(C)C [PEPSTATIN]
IC50 (Plasmodium falciparum [3]): 39.2 µM
IC50 (Plasmodium falciparum [4]): 29.4 µM

O=C(CCc1ccc(O)cc1)c1c(O)cc(O)cc1O[C@@H]1O[C@H](CO)[C@@H](O)[C@H](O)[C@H]1O [PHLORIZIN]
inhibition [25]: Active
inhibition [26]: inactive
IC50 [27]: 17 µM
IC50 [28]: 340 µM

C=C[C@H]1CN2CC[C@H]1C[C@H]2[C@H](O)c1ccnc2ccc(OC)cc12 [QUININE]
IC50 (Plasmodium falciparum [1]): 0.074 µM
IC50 (Plasmodium falciparum [2]): 0.0771 µM
